{"source": "ChEMBL document CHEMBL3992496", "about": "“Oligonucleotide transition state analogues of saporin L3” (Eur J Med Chem, 2017)", "key": {"[1]": {"experiment": "Competitive inhibition of Saponaria officinalis saporin L3 expressed in yeast using RNA A10 as substrate preincubated for 10 mins followed substrate addition by luciferase assay"}, "[2]": {"experiment": "Competitive inhibition of Saponaria officinalis saporin L1 using RNA A10 as substrate preincubated for 10 mins followed substrate addition by continuous luciferase assay"}, "[3]": {"experiment": "Competitive inhibition of Saponaria officinalis saporin L3 expressed in yeast using yeast tRNA as substrate"}, "[4]": {"experiment": "Competitive inhibition of Saponaria officinalis saporin L3 expressed in yeast using rabbit rRNA as substrate", "in_short": "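Saporin L3 secreted from yeast cultures and purified to near-homogeneity. Substrate was isolated rabbit 80S ribosomes purified in-house, fixed at 100 nM, with concentration from A260. Inhibitor at varying concentrations was preincubated with enzyme for 10 min. K_i* was taken as slow-onset competitive inhibition.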"}, "[5]": {"experiment": "Competitive inhibition of Saponaria officinalis saporin L3 A14C mutant expressed in yeast using yeast tRNA as substrate", "in_short": "(§1)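 Saporin L3 A14C, secreted from yeast and purified. Substrate held fixed: isolated rabbit 80S ribosomes (100 nM) or yeast tRNA (1.0 mg/mL). Inhibitor preincubated with enzyme 10 min for slow-onset binding before substrate, then adenine release read by coupled luciferase method. Ki* taken from competitive inhibition fit.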"}, "[6]": {"experiment": "Competitive inhibition of Saponaria officinalis saporin L3 A14C mutant expressed in yeast using rabbit rRNA as substrate", "in_short": "as §1"}, "[7]": {"experiment": "Inhibition of yeast expressing Saponaria officinalis saporin L3 A14C mutant-mediated suppression of luciferase mRNA translation in rabbit reticulocyte extract preincubated with protein for 10 mins followed by addition of rabbit reticulocyte translation system for 90 mins by luciferase assay", "in_short": "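Rabbit reticulocyte lysate translation of luciferase-encoding mRNA. 10 nM SAP A14C preincubated 10 min with increasing inhibitor in pH 7.4 buffer, then added to translation mix, 30 °C, 90 min. Luciferase luminescence read. Control contained top inhibitor concentration without enzyme. Percent translation vs log inhibitor fit to dose-response curve for EC50.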"}}, "data": [{"smiles": "CO[C@@H]1[C@H](OP(=O)(O)OC[C@H]2CN(Cc3c[nH]c4c(N)ncnc34)C[C@@H]2OP(=O)(O)OC[C@H]2O[C@@H](n3cnc4c(=O)[nH]c(N)nc43)[C@H](OC)[C@@H]2OP(=O)(O)OCCCO)[C@@H](CO)O[C@H]1n1cnc2c(=O)[nH]c(N)nc21", "values": [{"measurement": "Ki", "setting": "[1]", "result": 10.5, "unit": "nM"}]}, {"smiles": "CO[C@@H]1[C@H](O)[C@@H](COP(=O)(O)O[C@H]2[C@@H](OC)[C@H](n3cnc4c(=O)[nH]c(N)nc43)O[C@@H]2COP(=O)(O)O[C@H]2CN(Cc3c[nH]c4c(N)ncnc34)C[C@@H]2COP(=O)(O)OC2[C@@H](OC)[C@H](n3cnc4c(=O)[nH]c(N)nc43)O[C@@H]2CO)O[C@H]1n1cnc2c(N)ncnc21", "note": "(stereo partly drawn)", "values": [{"measurement": "Ki", "setting": "[1]", "result": 6.1, "unit": "nM"}]}, {"smiles": "CO[C@@H]1[C@H](OP(=O)(O)OC[C@H]2CN(Cc3c[nH]c4c(N)ncnc34)C[C@@H]2OP(=O)(O)OCCCO)[C@@H](COP(=O)(O)OCCCO)O[C@H]1n1cnc2c(=O)[nH]c(N)nc21", "values": [{"measurement": "Ki", "setting": "[1]", "result": 188, "unit": "nM"}]}, {"smiles": "CO[C@@H]1[C@H](OP(=O)(O)OCCCO)[C@@H](COP(=O)(O)O[C@H]2CN(CCc3c[nH]c4c(N)ncnc34)C[C@@H]2COP(=O)(O)OCCCO)O[C@H]1n1cnc2c(=O)[nH]c(N)nc21", "values": [{"measurement": "Ki", "setting": "[1]", "result": 12.4, "unit": "nM"}]}, {"smiles": "CO[C@@H]1[C@H](O)[C@@H](COP(=O)(O)O[C@H]2CN(Cc3c[nH]c4c(N)ncnc34)C[C@@H]2CO)O[C@H]1n1cnc2c(=O)[nH]c(N)nc21", "values": [{"measurement": "Ki", "setting": "[1]", "result": 21300, "unit": "nM"}]}, {"smiles": "CO[C@@H]1[C@H](OP(=O)(O)OCCCO)[C@@H](COP(=O)(O)OCC(COP(=O)(O)OCCCO)NCc2c[nH]c3c(N)ncnc23)O[C@H]1n1cnc2c(=O)[nH]c(N)nc21", "note": "(stereo partly drawn)", "values": [{"measurement": "Ki", "setting": "[2]", "result": 43.2, "unit": "nM"}]}, {"smiles": "CO[C@@H]1[C@H](O)[C@@H](COP(=O)(O)O[C@H]2CN(Cc3c[nH]c4c(N)ncnc34)C[C@@H]2COP(=O)(O)OCCCO)O[C@H]1n1cnc2c(=O)[nH]c(N)nc21", "values": [{"measurement": "Ki", "setting": "[1]", "result": 19.3, "unit": "nM"}]}, {"smiles": "CO[C@@H]1[C@H](OP(=O)(O)OCCCO)[C@@H](COP(=O)(O)O[C@H]2CN(Cc3c[nH]c4c(N)ncnc34)C[C@@H]2COP(=O)(O)OCCCO)O[C@H]1n1cnc2c(=O)[nH]c(N)nc21", "values": [{"measurement": "Ki", "setting": "[1]", "result": 3.3, "unit": "nM"}, {"measurement": "Ki", "setting": "[3]", "result": 9.9, "unit": "nM"}, {"measurement": "Ki", "setting": "[4]", "result": 6.7, "unit": "nM"}, {"measurement": "Ki", "setting": "[5]", "result": 8.4, "unit": "nM"}, {"measurement": "Ki", "setting": "[6]", "result": 5.4, "unit": "nM"}, {"measurement": "IC50", "setting": "[7]", "result": 13, "unit": "nM"}]}, {"smiles": "CO[C@@H]1[C@H](OP(=O)(O)OC[C@H]2O[C@@H](n3cnc4c(=O)[nH]c(N)nc43)[C@H](OC)[C@@H]2OP(=O)(O)OC[C@H]2CN(Cc3c[nH]c4c(N)ncnc34)C[C@@H]2OP(=O)(O)OCCCO)[C@@H](CO)O[C@H]1n1cnc2c(=O)[nH]c(N)nc21", "values": [{"measurement": "Ki", "setting": "[1]", "result": 212, "unit": "nM"}]}, {"smiles": "CO[C@@H]1[C@H](OP(=O)(O)OCCCO)[C@@H](COP(=O)(O)O[C@H]2CN(Cc3c[nH]c4c(N)ncnc34)C[C@@H]2CO)O[C@H]1n1cnc2c(=O)[nH]c(N)nc21", "values": [{"measurement": "Ki", "setting": "[1]", "result": 10700, "unit": "nM"}]}, {"smiles": "CO[C@@H]1[C@H](O)[C@@H](COP(=O)(O)O[C@H]2CN(Cc3c[nH]c4c(N)ncnc34)C[C@@H]2COP(=O)(O)OC2[C@@H](OC)[C@H](n3cnc4c(=O)[nH]c(N)nc43)O[C@@H]2CO)O[C@H]1n1cnc2c(=O)[nH]c(N)nc21", "note": "(stereo partly drawn)", "values": [{"measurement": "Ki", "setting": "[1]", "result": 33, "unit": "nM"}]}, {"smiles": "CO[C@@H]1[C@H](OP(=O)(O)OC[C@H]2CN(Cc3c[nH]c4c(N)ncnc34)C[C@@H]2OP(=O)(O)OC[C@H]2O[C@@H](n3cnc4c(=O)[nH]c(N)nc43)[C@H](OC)[C@@H]2OP(=O)(O)OCCCO)[C@@H](COP(=O)(O)OCCCO)O[C@H]1n1cnc2c(=O)[nH]c(N)nc21", "values": [{"measurement": "Ki", "setting": "[1]", "result": 7.4, "unit": "nM"}]}, {"smiles": "CO[C@@H]1[C@H](OP(=O)(O)OCCCO)[C@@H](COP(=O)(O)OCC(CNCc2c[nH]c3c(N)ncnc23)COP(=O)(O)OCCCO)O[C@H]1n1cnc2c(=O)[nH]c(N)nc21", "note": "(mixture of isomers)", "values": [{"measurement": "Ki", "setting": "[1]", "result": 26.8, "unit": "nM"}]}]}
